Reference: ChEMBL document CHEMBL1157108, “Rapid structural identification of cytotoxic bufadienolide sulfates in toad venom from Bufo melanosticus by LC-DAD-MS(n) and LC-SPE-NMR” (J Nat Prod, 2010)

Legend:
A549 = assay: Growth inhibition of human A549 cells after 72 hrs by MTT assay; assay type: functional, cell-based; settings: A549, 72 h
Outline: (§1)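 Cells seeded at 10 000 to 40 000 cells/mL (cell-type dependent) and allowed 24 h to plate, then grown 72 h with or without compound. Culture in RPMI with 10% heat-inactivated FCS, 4 mM glutamine, gentamicin and penicillin-streptomycin. Living cells reduce MTT to formazan, read at 570 nm against a 630 nm reference. IC50 reported as mean ± SD.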

[1] = Growth inhibition of human Hs683 cells after 72 hrs by MTT assay; assay type: functional, cell-based; settings: Hs 683, 72 h; outline: as §1
[2] = Growth inhibition of human U373 cells after 72 hrs by MTT assay; assay type: functional, cell-based, U-373MG ATCC; settings: U373 MG; outline: as §1
MCF7 = assay: Growth inhibition of human MCF7 cells after 72 hrs by MTT assay; assay type: functional, cell-based; settings: MCF7, 72 h; outline: as §1
B16-F10 = assay: Growth inhibition of mouse B16F10 cells after 72 hrs by MTT assay; assay type: functional, cell-based; settings: B16-F10, 72 h; outline: as §1
CT26 = assay: Growth inhibition of mouse CT26 cells after 72 hrs by MTT assay; assay type: functional, cell-based; settings: CT26, 72 h; outline: as §1

**Q.** For `C[C@]12CC[C@H]3[C@@H](CC[C@]4(O)C[C@@H](OS(=O)(=O)O)CC[C@]34CO)[C@@]1(O)CC[C@@H]2c1ccc(=O)oc1`, which IC50 (A549) is on record?
**A.** The IC50 was 0.08 µM.

**Q.** What about the IC50 [1] of the same compound?
**A.** Its IC50 is 0.05 µM.

**Q.** What about the IC50 [2] of the same compound?
**A.** Its IC50 is 0.323 µM.

**Q.** And the IC50 (MCF7)?
**A.** Its IC50 is 0.12 µM.

**Q.** And the IC50 (B16-F10)?
**A.** The IC50 was > 10 µM.

**Q.** What about the IC50 (CT26) of the same compound?
**A.** The IC50 was > 10 µM.

**Q.** With `CC(=O)O[C@H]1C[C@]2(O)[C@@H]3CC[C@@H]4C[C@@H](O)CC[C@]4(C)[C@H]3[C@H](O)C(=O)[C@]2(C)[C@H]1c1ccc(=O)oc1` as the compound, how does the IC50 (A549) read?
**A.** The IC50 was 1.36 µM.

**Q.** What about the IC50 [1] of the same compound?
**A.** Its IC50 is 0.455 µM.

**Q.** And the IC50 [2]?
**A.** Its IC50 is 0.878 µM.

**Q.** What about the IC50 (MCF7) of the same compound?
**A.** Its IC50 is 2.25 µM.

**Q.** And the IC50 (B16-F10)?
**A.** Its IC50 is > 10 µM.

**Q.** And the IC50 (CT26)?
**A.** Its IC50 is > 10 µM.

**Q.** Which results are given for `C[C@]12CC[C@H](OS(=O)(=O)O)C[C@@]1(O)CC[C@@H]1[C@@H]2CC[C@]2(C)[C@@H](c3ccc(=O)oc3)CC[C@]12O`?
**A.** IC50 (A549): 0.036 µM; IC50 [1]: 0.007 µM; IC50 [2]: 0.051 µM; IC50 (MCF7): 1.58 µM; IC50 (B16-F10): > 10 µM; IC50 (CT26): > 10 µM

**Q.** For `C[C@]12CC[C@H]3[C@@H](CC[C@@H]4C[C@@H](OS(=O)(=O)O)CC[C@@]43CO)[C@@]1(O)CC[C@@H]2c1ccc(=O)oc1`, which IC50 (A549) is on record?
**A.** Its IC50 is 0.005 µM.

**Q.** And the IC50 [1]?
**A.** Its IC50 is 0.082 µM.

**Q.** What about the IC50 [2] of the same compound?
**A.** Its IC50 is 0.012 µM.

**Q.** What about the IC50 (MCF7) of the same compound?
**A.** The IC50 was 0.15 µM.

**Q.** And the IC50 (B16-F10)?
**A.** The IC50 was > 10 µM.

**Q.** And the IC50 (CT26)?
**A.** The IC50 was > 10 µM.

**Q.** With `C[C@]12CC[C@H](OS(=O)(=O)O)C[C@H]1CC[C@@H]1[C@@H]2CC[C@]2(C)[C@@H](c3ccc(=O)oc3)[C@@H](O)C[C@]12O` as the compound, how does the IC50 (A549) read?
**A.** The IC50 was 0.464 µM.

**Q.** What about the IC50 [1] of the same compound?
**A.** The IC50 was 0.177 µM.

**Q.** What about the IC50 [2] of the same compound?
**A.** The IC50 was 0.525 µM.

**Q.** And the IC50 (MCF7)?
**A.** Its IC50 is 3.29 µM.

**Q.** What about the IC50 (B16-F10) of the same compound?
**A.** Its IC50 is > 10 µM.

**Q.** What about the IC50 (CT26) of the same compound?
**A.** The IC50 was > 10 µM.

**Q.** With `C[C@@H]1O[C@@H](O[C@H]2CC[C@]3(C=O)[C@H]4CC[C@]5(C)[C@@H](c6ccc(=O)oc6)CC[C@]5(O)[C@@H]4CC[C@]3(O)C2)[C@H](O)[C@H](O)[C@H]1O[C@@H]1O[C@H](CO)[C@@H](O)[C@H](O)[C@H]1O` [HELLEBRIN] as the compound, how does the IC50 (A549) read?
**A.** Its IC50 is 0.016 µM.

**Q.** What about the IC50 [1] of the same compound?
**A.** Its IC50 is 0.007 µM.

**Q.** And the IC50 [2]?
**A.** The IC50 was 0.049 µM.

**Q.** What about the IC50 (MCF7) of the same compound?
**A.** The IC50 was 0.082 µM.

**Q.** And the IC50 (B16-F10)?
**A.** Its IC50 is > 10 µM.

**Q.** What about the IC50 (CT26) of the same compound?
**A.** The IC50 was > 10 µM.

**Q.** With `C[C@]12CC[C@H]3[C@@H](CC[C@]4(O)C[C@@H](OS(=O)(=O)O)CC[C@]34C=O)[C@@]1(O)CC[C@@H]2c1ccc(=O)oc1` as the compound, how does the IC50 (A549) read?
**A.** Its IC50 is 0.045 µM.

**Q.** And the IC50 [1]?
**A.** Its IC50 is 0.098 µM.

**Q.** And the IC50 [2]?
**A.** The IC50 was 0.396 µM.

**Q.** And the IC50 (MCF7)?
**A.** The IC50 was 0.507 µM.

**Q.** And the IC50 (B16-F10)?
**A.** The IC50 was > 10 µM.

**Q.** And the IC50 (CT26)?
**A.** The IC50 was > 10 µM.
